The values below come from ChEMBL document CHEMBL4177702, “Design and synthesis of aminoester heterodimers containing flavone or chromone moieties as modulators of P-glycoprotein-based multidrug resistance (MDR)” (Bioorg Med Chem, 2018).

Holding throughout (type): cell-based
The nature of series [1]: (§1) Inhibition of P-gp in human K562/Dox cells assessed as increase in nuclear accumulation of pirarubicin by spectrofluorometric assay. The note with it: read-out: I50.
Series [2] is described as follows: Cytotoxicity against human K562/Dox cells assessed as reduction in cell viability at 1 to 3 uM after 72 hrs by MTT assay. In a few lines:
(§2)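 Exponentially growing cells (3×10^5 cells/mL) seeded at 10^4 cells/well and exposed to compound at 1.0 and 3.0 μM (diluted from 10^-2 M DMSO stocks in complete medium) for 72 h at 37 °C, 5% CO2. MTT added for 3 h, formazan dissolved in acidified isopropanol, absorbance at 570 nm. Toxicity expressed as proliferation relative to untreated control (100%).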
In general terms: Formazan colour is commonly taken as a measure of viable cells.

The test system of series [3] is K562. The series can be described thus: Cytotoxicity against human K562 cells assessed as reduction in cell viability at 1 to 3 uM after 72 hrs by MTT assay. The note with it: k562, 72 h. In a few lines:
as §2

For series [4], the species on record is Homo sapiens. The series can be described thus: Inhibition of P-gp in human K562/Dox cells assessed as nuclear accumulation of pirarubicin at 10^-5 M by spectrofluorometric assay relative to control.
The species entered for series [5] is Homo sapiens. The series is described as §1.

Calls of active or inactive are those of the source. The rule behind the calls is not given here.

For `COc1cc(/C=C/C(=O)OCCCCCN(C)CCCCCOC(=O)c2cc(=O)c3c(O)cc(O)cc3o2)cc(OC)c1OC`, the IC50 in series [1] came out at 2430 nM.
Take `COc1cc(/C=C/C(=O)OCCCCCN(C)CCCCCOC(=O)COc2ccc(-c3cc(=O)c4ccccc4o3)cc2)cc(OC)c1OC`: the IC50 in series [1] turned out to be 340 nM. The Activity entry in series [2] and in series [3] was “Non-Toxic” in each case.
With `COc1cc(/C=C/C(=O)OCCCN(C)CCCOC(=O)COc2ccc(-c3cc(=O)c4c(O)cc(O)cc4o3)cc2)cc(OC)c1OC`, the Efficacy in series [4] is 4 to 30%.
`COc1cc(/C=C/C(=O)OCCCCCNCCCCCOC(=O)COc2ccc(-c3cc(=O)c4ccccc4o3)cc2)cc(OC)c1OC`: in series [1], the IC50 is 1320 nM.
For the molecule `COc1cc(/C=C/C(=O)OCCCN(C)CCCOC(=O)c2cc(=O)c3c(OC)cccc3o2)cc(OC)c1OC`, in series [4], the Efficacy is 4 to 30%.
For the molecule `COc1cc(/C=C/C(=O)OCCOCCN(C)CCOCCOC(=O)c2cc(=O)c3c(O)cc(O)cc3o2)cc(OC)c1OC`, the I50 result in series [5] was “inactive”.
With `COc1cc(/C=C/C(=O)OCCCCCN(C)CCCCCOC(=O)c2cc(=O)c3c(OC)cccc3o2)cc(OC)c1OC`, in series [1], the IC50 is 3500 nM.
Consider `COc1cc(/C=C/C(=O)OCCOCCN(C)CCOCCOC(=O)COc2ccc(-c3cc(=O)c4ccccc4o3)cc2)cc(OC)c1OC`, for which the IC50 in series [1] was found to be 1230 nM. Besides, the Activity result in series [2] and in series [3] was “Non-Toxic” throughout.
Turning to `COc1cc(/C=C/C(=O)OCCCN(C)CCCOC(=O)c2cc(=O)c3c(O)cccc3o2)cc(OC)c1OC`, in series [4], the Efficacy lay within 4 to 30%.
The same measure, in the same setting: the same measure for `COc1cc(OC)c2c(=O)cc(C(=O)OCCCN(C)CCCOC(=O)/C=C/c3cc(OC)c(OC)c(OC)c3)oc2c1`: 4 to 30%.
Turning to `COc1cc(/C=C/C(=O)OCCOCCNCCOCCOC(=O)COc2ccc(-c3cc(=O)c4ccccc4o3)cc2)cc(OC)c1OC`, the Activity result in series [2] and in series [3] was “Non-Toxic” in each case.
In the case of `COc1cc(/C=C/C(=O)OCCCCCN(CCCCCOC(=O)COc2ccc(-c3cc(=O)c4ccccc4o3)cc2)Cc2ccccc2)cc(OC)c1OC`, in series [1], the IC50 turned out to be 430 nM.
Regarding `COc1cc(OC)c2c(=O)cc(C(=O)OCCCCCN(C)CCCCCOC(=O)/C=C/c3cc(OC)c(OC)c(OC)c3)oc2c1`, the IC50 in series [1] is 1320 nM.
The same measure, in the same setting: the same measure for `COc1cc(/C=C/C(=O)OCCCCCN(C)CCCCCOC(=O)COc2ccc(-c3cc(=O)c4c(O)cc(O)cc4o3)cc2)cc(OC)c1OC`: 960 nM.
As for `COc1cc(/C=C/C(=O)OCCCN(C)CCCOC(=O)c2cc(=O)c3c(O)cc(O)cc3o2)cc(OC)c1OC`, the Activity entry in series [2] and in series [3] was “Non-Toxic” each time. The Efficacy in series [4] is 4 to 30%.
`COc1cc(/C=C/C(=O)OCCCCCN(C)CCCCCOC(=O)c2cc(=O)c3c(O)cccc3o2)cc(OC)c1OC`: the IC50 in series [1] came to 350 nM.
